Screening results: PubChem BioAssay, several laboratories
NPY-Y1 PAM-ag = potentiators or agonists of human neuropeptide Y receptor Y1. P25929. NPY-Y1 expressing cells, potentiator/agonist activation. hit rate 0.37% among 220,000. activation, % at 3.6 µM; in the data active = activation above about 33%, passing the limit was not always enough;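 also: cells stimulated with NPY at EC10 then isoproterenol at EC100; 0% = low agonist plus stimulus and 100% = saturating agonist plus stimulus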
Target sequence (P25929 whole entry, looked up): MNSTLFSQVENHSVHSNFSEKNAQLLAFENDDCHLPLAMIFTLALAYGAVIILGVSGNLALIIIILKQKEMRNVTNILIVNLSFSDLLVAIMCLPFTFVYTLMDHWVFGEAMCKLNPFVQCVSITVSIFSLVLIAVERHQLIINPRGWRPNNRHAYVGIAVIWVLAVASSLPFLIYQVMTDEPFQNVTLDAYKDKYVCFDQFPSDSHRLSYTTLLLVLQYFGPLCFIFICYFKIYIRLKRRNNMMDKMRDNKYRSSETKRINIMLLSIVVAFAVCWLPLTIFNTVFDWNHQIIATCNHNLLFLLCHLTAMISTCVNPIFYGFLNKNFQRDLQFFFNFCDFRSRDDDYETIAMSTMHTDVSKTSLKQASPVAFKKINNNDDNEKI
NPY2 pot ag = potentiates or activates human NPY-Y2 receptor | P49146 | cells expressing NPY-Y2, potentiator/agonist read-out | activation, % at 3.6 µM | hit rate 0.45% among 220,000; in the data active = activation above about 27%;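 also: cells stimulated with NPY near EC25 plus isoproterenol at EC100; 0% = vehicle plus submaximal agonist and 100% = vehicle plus saturating agonist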
Target sequence (P49146 whole entry, looked up): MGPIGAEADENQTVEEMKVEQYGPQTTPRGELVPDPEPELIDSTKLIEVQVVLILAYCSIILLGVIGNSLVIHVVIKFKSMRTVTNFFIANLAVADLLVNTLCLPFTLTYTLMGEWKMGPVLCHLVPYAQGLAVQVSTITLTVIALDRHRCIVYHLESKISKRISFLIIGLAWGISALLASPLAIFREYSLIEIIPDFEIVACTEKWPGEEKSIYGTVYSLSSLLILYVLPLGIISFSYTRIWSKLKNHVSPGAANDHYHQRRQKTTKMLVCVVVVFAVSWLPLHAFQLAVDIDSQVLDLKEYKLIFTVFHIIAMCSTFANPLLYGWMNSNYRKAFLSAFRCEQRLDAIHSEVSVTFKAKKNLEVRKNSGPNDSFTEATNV
NPY-Y1 antag = blocks the human neuropeptide Y Y1 receptor. P25929. HEK293-CNG Y1 cells, membrane potential fluorescence; NPY at EC95, then isoproterenol. inhibition, % at 3.6 µM. hit rate 1% among 200,000. AID 1040;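 active = inhibition above the campaign mean inhibition of all tested compounds plus 3 SD, cut at about 20% in these data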;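 also: 0% = DMSO wells given NPY plus isoproterenol and 100% = isoproterenol alone without NPY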
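Material: HEK293 cells with Y1 receptor plus CNG channel; times: compound incubation 1 h at room temperature, readout 45 min post-stimulation; signal: fluorescence, membrane potential probe; read-out basis: fluorescence ratio normalized to % inhibition between controls; benchmarks: full-block control isoproterenol-only wells, zero-block control NPY plus isoproterenol wells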
PGE2 EP2 inh = EP2 receptor (human) inhibition | P43116 | C6 glioma cells expressing human EP2, cAMP TR-FRET; cells stimulated with saturating PGE2 | inhibition, % at 25 µM | hit rate 0.52% among 260,000 | AID 1422;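 active = percent inhibition above 40 after rounding to a whole number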;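 also: rat C6 glioma host cells with rolipram phosphodiesterase inhibitor present; the protocol text gives 20 µM as final concentration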
NPY-Y2 antag = NPY-Y2 (human) receptor antagonism. P49146. inhibition, % at 2.7 µM. hit rate 0.99% among 140,000. AID 793. NPY-Y2 expressing cells, antagonist mode; in the data active = inhibition above about 17%;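 also: 0% = vehicle with agonist challenge and 100% = reference antagonist with challenge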
EP2 mod = EP2 receptor (human) modulation | EP2-expressing cells, cAMP HTRF FRET, PGE2 co-stimulation | induction, % at 25 µM | hit rate 0.83% among 260,000;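 active = compounds whose cAMP rise, as percent of the full-agonist control response, exceeds 60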;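 also: rat C6 glioma line stably carrying human EP2 under a CMV promoter; the protocol text gives 20 µM as final concentration; 100% = response of wells given 1 µM PGE2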
NPY-Y2 pot conf = confirmation of human NPY-Y2 receptor potentiators or agonists | activation, % at 3.6 µM | AID 1539 | cell-based NPY-Y2 potentiator/agonist assay | shares compounds with NPY2 pot ag | hit rate 20% among 450; in the data active = activation above about 33%
NPY-Y1 potentiator = NPY-Y1 potentiation or agonism as NPY-Y2 counter-screen. shares compounds with NPY2 pot ag. AID 1651. hit rate 20% among 450. activation, % at 3.6 µM. Y1 HEK293-CNG cells, membrane potential fluorescence; in the data active = activation above about 45%;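 also: cells stimulated with submaximal NPY then isoproterenol with phosphodiesterase inhibitor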
NPY-Y1 ag 2 = counter-screen for NPY-Y2 potentiators: agonists of human NPY-Y1 | AID 1702 | HEK293 Y1-CNGC, membrane potential fluorescence, agonism | activation, % at 3.6 µM | shares compounds with NPY2 pot ag | hit rate 37% among 450;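 active = activation above the mean of DMSO-only control wells plus 3 SD, cut at about 18% in these data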;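 also: cells stimulated with 1 µM isoproterenol plus the PDE inhibitor Ro 20-1724; 0% = isoproterenol with DMSO and no NPY and 100% = 40 nM NPY; Y1 agonists lower the membrane potential dye signal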
CNGC inhibitor = counter-screen for NPY-Y2 potentiators: inhibitors of CNG channel activity | hit rate 32% among 450 | inhibition, % at 3.6 µM | HEK293-CNG parental, isoproterenol cAMP, membrane potential fluorescence | shares compounds with NPY2 pot ag;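 active = inhibition above the control-well mean plus 3 SD of those wells, cut at about 22% in these data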;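 also: 0% = DMSO with isoproterenol and 100% = DMSO without isoproterenol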
NPY-Y2 ag 2 = NPY-Y2 agonism, counter-screen for Y2 potentiators | activation, % at 3.6 µM | AID 1710 | hit rate 56% among 450 | shares compounds with NPY2 pot ag | HEK293 Y2/CNGC cells, membrane potential fluorescence, agonist mode;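 active = activation above the mean of solvent-only control wells plus 3 SD, cut at about 10% in these data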;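 also: cells stimulated by isoproterenol with no NPY added so direct agonism is tested; 0% = DMSO with isoproterenol alone and 100% = NPY at EC100 plus isoproterenol; agonism lowers probe fluorescence through less cAMP and CNG channel opening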
An asterisk follows results filed as active. Most compounds without a hit are left out; they make up all but 2.8% or so of the library.

CCOc1ccc(-c2csc(NC(C)=O)n2)cc1 was read as PGE2 EP2 inh 13 and EP2 mod 6.
`Cc1cc(C(=O)CN2CCCCC2)c(C)n1-c1ccc(F)cc1` gave NPY-Y1 PAM-ag -29, NPY2 pot ag 2, NPY-Y1 antag 3, PGE2 EP2 inh 7, NPY-Y2 antag 5 and EP2 mod -1.
`COc1ccc(NC(=O)Cn2ncc(Cl)c(Cl)c2=O)cc1S(=O)(=O)N1CCOCC1` gave NPY-Y1 PAM-ag 8, NPY2 pot ag 1, NPY-Y1 antag 2, PGE2 EP2 inh 8, NPY-Y2 antag -1 and EP2 mod 0.
`Cc1ccc(N=C(N)N=C(N)N)cc1` gave NPY-Y1 PAM-ag 10, NPY2 pot ag -13, PGE2 EP2 inh 7 and EP2 mod 1.
For C/C(=N\NC(N)=S)c1ccccc1 the results were NPY-Y1 PAM-ag 0, NPY2 pot ag -28, PGE2 EP2 inh 5 and EP2 mod -49.
O=[N+]([O-])c1cccc2c(N3CCOCC3)ccnc12 was read as NPY-Y1 PAM-ag 4, NPY2 pot ag 40*, NPY-Y1 antag 0, PGE2 EP2 inh 11, EP2 mod -16, NPY-Y2 pot conf 2, NPY-Y1 potentiator 6, NPY-Y1 ag 2 5, CNGC inhibitor 4 and NPY-Y2 ag 2 13*.
c1ccc(-c2nc(N3CCCCC3)nc3ccccc23)cc1 was read as NPY-Y1 PAM-ag -39, NPY2 pot ag -18, NPY-Y1 antag 4, PGE2 EP2 inh 10, NPY-Y2 antag 6 and EP2 mod 56.
Screening Cc1ccc(C)c2[nH]c(=O)c(CN(CCO)C(=S)NCc3ccco3)cc12 returned PGE2 EP2 inh 7 and EP2 mod -73.
For Cc1cc(C(=O)NNC(=O)Nc2ccc(Cl)cc2)no1 the results were NPY-Y1 PAM-ag -18, NPY2 pot ag 97*, PGE2 EP2 inh 5, EP2 mod 0, NPY-Y2 pot conf -8, NPY-Y1 potentiator -5, NPY-Y1 ag 2 -13, CNGC inhibitor -2 and NPY-Y2 ag 2 -5.
Screening Cn1c(=O)c([N+](=O)[O-])c(NCc2ccc3c(c2)OCO3)c2ccccc21 returned NPY-Y1 PAM-ag 3, NPY2 pot ag 99*, PGE2 EP2 inh 4, EP2 mod -1, NPY-Y2 pot conf -15, NPY-Y1 potentiator -29, NPY-Y1 ag 2 -24, CNGC inhibitor -9 and NPY-Y2 ag 2 -10.
For COc1ccc(OC)c(S(=O)(=O)N2CCC(C(=O)NC(C)C)CC2)c1 the results were PGE2 EP2 inh 8 and EP2 mod -26.
O=C(c1ccc(CNS(=O)(=O)c2ccccc2)cc1)N1CCN(Cc2ccccc2)CC1 was read as NPY-Y1 PAM-ag 32, NPY2 pot ag 27*, NPY-Y1 antag -7, PGE2 EP2 inh 5, NPY-Y2 antag 2, EP2 mod 17, NPY-Y2 pot conf -5, NPY-Y1 potentiator -9, NPY-Y1 ag 2 -15, CNGC inhibitor 1 and NPY-Y2 ag 2 -1.
`Cc1cc(C)n(-c2nc3ccccc3nc2Nc2ccc3c(c2)OCO3)n1` gave NPY-Y1 PAM-ag -19, NPY2 pot ag -1, NPY-Y1 antag 5, PGE2 EP2 inh 10, NPY-Y2 antag 1 and EP2 mod 52.
OC(CNc1ccccc1)COc1ccc(OCC(O)CNc2ccccc2)cc1 (configuration not stated) was read as NPY-Y1 PAM-ag 39, NPY2 pot ag 37*, NPY-Y1 antag -19, PGE2 EP2 inh 28, NPY-Y2 antag -3, EP2 mod -37, NPY-Y2 pot conf 43*, NPY-Y1 potentiator 57*, NPY-Y1 ag 2 44*, CNGC inhibitor 44* and NPY-Y2 ag 2 47*.
`CNC(=O)CCc1[nH]c2ccccc2c1Sc1ccccc1` gave NPY-Y1 PAM-ag 6, NPY2 pot ag 26*, NPY-Y1 antag 2, PGE2 EP2 inh 2, NPY-Y2 antag -1, EP2 mod 4, NPY-Y2 pot conf 12, NPY-Y1 potentiator 21, NPY-Y1 ag 2 14, CNGC inhibitor 14 and NPY-Y2 ag 2 23*.
`Brc1ccccc1C1CC(c2ccccc2)=Nc2ccccc2N1` (configuration not stated) gave NPY-Y1 PAM-ag -4, NPY2 pot ag 16, NPY-Y1 antag 3, PGE2 EP2 inh 6, NPY-Y2 antag 6 and EP2 mod 48.
Screening CCOC(=O)C(=CNc1ccc(NC2=NCC(C)S2)cc1)C(=O)OCC (configuration not stated) returned NPY-Y1 PAM-ag 25, NPY2 pot ag 47*, NPY-Y1 antag -2, PGE2 EP2 inh 5, NPY-Y2 antag 2, EP2 mod 13, NPY-Y2 pot conf 11, NPY-Y1 potentiator 29, NPY-Y1 ag 2 15, CNGC inhibitor -1 and NPY-Y2 ag 2 10.
Screening COc1cc2oc(=O)cc(C)c2c(OC)c1OC returned NPY-Y1 PAM-ag -13, NPY2 pot ag -14, NPY-Y1 antag 9, PGE2 EP2 inh 5, NPY-Y2 antag 0 and EP2 mod -1.
O=C(NC(NC(=S)Nc1cccc(Cl)c1)C(Cl)(Cl)Cl)OCc1ccccc1 (configuration not stated) was read as NPY-Y1 PAM-ag 15, NPY2 pot ag 33*, NPY-Y1 antag -7, PGE2 EP2 inh -3, NPY-Y2 antag -1, EP2 mod 13, NPY-Y2 pot conf 20, NPY-Y1 potentiator 35, NPY-Y1 ag 2 30*, CNGC inhibitor 28* and NPY-Y2 ag 2 34*.
Screening C=CCn1c(=O)c(C(=O)Nc2ccccc2O)c(O)c2ccccc21 returned NPY-Y1 PAM-ag 16, NPY2 pot ag 53*, NPY-Y1 antag 4, PGE2 EP2 inh 13, NPY-Y2 antag 4, EP2 mod 50, NPY-Y2 pot conf 1, NPY-Y1 potentiator -9, NPY-Y1 ag 2 -1, CNGC inhibitor 2 and NPY-Y2 ag 2 6.
`COCCNC(=O)[C@H](CSCc1ccccc1)N1Cc2ccccc2C1=O` gave NPY-Y1 PAM-ag 4, NPY2 pot ag 102*, PGE2 EP2 inh 0, EP2 mod -4, NPY-Y2 pot conf 0, NPY-Y1 potentiator 3, NPY-Y1 ag 2 3, CNGC inhibitor -1 and NPY-Y2 ag 2 5.
